The results in this text go back to ChEMBL document CHEMBL4033670, “Synthesis, characterization, molecular docking and in vitro antimalarial properties of new carboxamides bearing sulphonamide” (Eur J Med Chem, 2017).

In general, IC50 refers to the concentration that gives 50% inhibition. The inhibition is the percentage by which the read-out fell short of the control. One may read the MIC99 as an inhibitory concentration at the 99% level, which refers to growth in some studies and to a panel of isolates in others.

Holding throughout (assay type): functional
A short description of test [1]: Antioxidant activity assessed as DPPH radical scavenging activity after 20 mins under dark condition by UV-Visible spectrophotometric analysis. The procedure, abridged: (§1)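 Test compounds were made up in ethanol at 1.0, 2.0, 3.0, 4.0 and 5.0 mg/mL (solution concentrations before mixing). 1 mL of each was shaken with 4 mL of 0.1 mM ethanolic DPPH and kept in the dark at room temperature for 20 min. The decrease in A517 was read against an ethanol baseline. A DPPH blank had no compound. Scavenging % = [(Ac − As)/Ac] × 100.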
A general note: Loss of DPPH colour is used to gauge radical scavenging.

Test [2] in a line: Antioxidant activity assessed as inhibition of DPPH radical generation at 5 mg/ml after 20 mins under dark condition by UV-Visible spectrophotometric analysis relative to control. In short, it runs like this:
as §1

Test [3] can be described thus: Antioxidant activity assessed as inhibition of DPPH radical generation at 2 mg/ml after 20 mins under dark condition by UV-Visible spectrophotometric analysis relative to control. In short, it runs like this:
as §1

A short description of test [4]: Antioxidant activity assessed as inhibition of DPPH radical generation at 4 mg/ml after 20 mins under dark condition by UV-Visible spectrophotometric analysis relative to control. The procedure, abridged:
as §1

Test [5] in a line: Antioxidant activity assessed as inhibition of DPPH radical generation at 3 mg/ml after 20 mins under dark condition by UV-Visible spectrophotometric analysis relative to control. In short, it runs like this:
as §1

The next test has as its system Plasmodium falciparum. As to the kind of experiment: Antimalarial activity against ring stage chloroquine-resistant Plasmodium falciparum W2 preincubated for 48 hrs measured after 48 hrs in presence of 10% human serum by YOYO-1 dye-based FACS analysis. In short, it runs like this:
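Sorbitol-synchronized ring-stage W2 parasites at 0.1% parasitemia grown 48 h in RPMI-1640 + 10% human serum under 3% O2/6% CO2/91% N2 with inhibitors (from 1000× DMSO stocks), no media change. Fixed 48 h in 1% formaldehyde/PBS pH 7.4 at room temperature. Stained with 1 nM YOYO-1 in 0.1% Triton X-100/PBS. Parasitemia read by flow cytometry.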
On the technique in general: A flow cytometer gives signals particle by particle.

Test [6] can be described thus: Antioxidant activity assessed as inhibition of DPPH radical generation at 1 mg/ml after 20 mins under dark condition by UV-Visible spectrophotometric analysis relative to control. The procedure, abridged: as §1
Test [7] is described as follows: Antioxidant activity assessed as inhibition of DPPH radical generation at 0.04 mg/ml after 20 mins under dark condition by UV-Visible spectrophotometric analysis relative to control.
The nature of test [8]: Antioxidant activity assessed as inhibition of DPPH radical generation at 0.05 mg/ml after 20 mins under dark condition by UV-Visible spectrophotometric analysis relative to control.
Test [9] can be described thus: Antioxidant activity assessed as inhibition of DPPH radical generation at 0.01 mg/ml after 20 mins under dark condition by UV-Visible spectrophotometric analysis relative to control.
Test [10] in a line: Antioxidant activity assessed as inhibition of DPPH radical generation at 0.03 mg/ml after 20 mins under dark condition by UV-Visible spectrophotometric analysis relative to control.
A short description of test [11]: Antioxidant activity assessed as inhibition of DPPH radical generation at 0.02 mg/ml after 20 mins under dark condition by UV-Visible spectrophotometric analysis relative to control.

As for `CC(=O)c1ccc(NC(=O)CN(C(=O)c2ccccc2)S(=O)(=O)c2ccc([N+](=O)[O-])cc2)cc1`, the IC50 in test [1] was determined as 58 mM. The inhibition stood at 20.7% in test [2]; 20.6% in test [3]; 20.7% in test [4]; 20.6% in [5]; 20.6% in [6]. Moreover, in the test on Plasmodium falciparum, the MIC99 was 0.18 µM.
As for `O=C1O[C@H]([C@@H](O)CO)C(O)=C1O` [ASCORBIC ACID], the IC50 in test [1] turned out to be 0.34 mM. In addition, the inhibition was 30% in test [7]; 40% in test [8]; 15% in test [9]; 25% in test [10]; 20% in [11].
